Screening data as filed in PubChem BioAssay.
Only some compounds are listed: those with a hit (about 2.6% of all), similar ones and a draw of the others.
CASP6 VEID inh – human caspase-6 inhibitors, primary screen, biochemical, VEID-R110 fluorescence, single point, set 2. P55212. purified caspase-6, Z-VEID-R110 cleavage fluorescence. inhibition, % at 12.5 µM. hit rate 0.53% among 350,000;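 active = mean inhibition across replicates at least about 35%, with every replicate also reaching that limit, limit read from the data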;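 note: 0% = median of neutral control wells and 100% = no fluorescence left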
NSD2 inh – NSD2 histone methyltransferase inhibitors, primary screen, biochemical, AlphaScreen, single concentration, set 2. Histone-lysine N-methyltransferase NSD2 (Homo sapiens), O96028. NSD2 peptide methylation, 120 min. inhibition, % at 12.5 µM. hit rate 0.54% among 310,000. AID 743445, 2014; in the data active = inhibition above about 50%
FGF22 binding-1 – binders of human FGF22 protein, primary screen, FGF22 synaptogenesis inhibitor project, biophysical, thermal shift, single point; Fibroblast growth factor 22 (Homo sapiens), Q9HCT0; recombinant FGF22 thermal shift, SYPRO orange fluorescence; percent of sucrose octasulfate shift, DMSO zero; activity (Tm shift, normalised), % at 9.99 µM; hit rate 1.5% among 340,000; AID 651658, 2012;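 active = mean Tm shift, scaled 0 neutral to 100 positive control, at about 1.3% or above, every replicate too, limit read from the data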
Target sequence (Q9HCT0 whole entry, looked up): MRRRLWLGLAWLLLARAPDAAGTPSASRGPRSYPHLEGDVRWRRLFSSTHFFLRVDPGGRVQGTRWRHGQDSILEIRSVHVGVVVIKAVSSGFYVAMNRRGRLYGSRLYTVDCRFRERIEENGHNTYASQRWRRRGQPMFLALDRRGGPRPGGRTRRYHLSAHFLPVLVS
SIRT5 block – SIRT5 desuccinylase inhibitors, primary screen, biochemical, fluorescence imaging, single point, set 5; NAD-dependent protein deacylase sirtuin-5, mitochondrial (Homo sapiens), Q9NXA8; Purified SirT5, succinyl-peptide AMC, trypsin-coupled fluorescence; inhibition, % at 15 µM; hit rate 1.1% among 330,000; in the data active = inhibition above about 15%
UCH37 DUB inh – inhibitors of human UCH37 deubiquitinase, primary screen, biochemical, Ub-AMC cleavage, fluorescence. Ubiquitin carboxyl-terminal hydrolase isozyme L5 (Homo sapiens), Q9Y5K5. purified proteasome/UCH37. inhibition, % (no concentration beside the values). hit rate 0.33% among 330,000. AID 588478, 2011;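 active = mean inhibition over replicate wells above about 20%, limit read from the data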;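 note: 0% = compound-free wells with enzyme and 100% = wells lacking proteasome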
Target sequence (Q9Y5K5 whole entry, looked up): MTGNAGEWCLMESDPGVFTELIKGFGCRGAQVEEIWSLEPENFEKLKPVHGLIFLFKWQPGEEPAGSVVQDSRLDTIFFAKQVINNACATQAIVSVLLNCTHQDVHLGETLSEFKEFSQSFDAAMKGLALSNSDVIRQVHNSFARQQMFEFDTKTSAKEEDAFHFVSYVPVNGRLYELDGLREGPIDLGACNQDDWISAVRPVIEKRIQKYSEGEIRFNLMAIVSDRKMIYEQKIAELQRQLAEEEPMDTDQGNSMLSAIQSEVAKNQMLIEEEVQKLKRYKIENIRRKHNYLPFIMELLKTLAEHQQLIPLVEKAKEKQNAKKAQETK
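system = Proteasome-associated human UCH37 deubiquitinase | amount = 0.15 nM proteasome as dispensed | medium = pH 7.4 Tris-HCl (50 mM) with ovalbumin, ATP-MgCl2, DTT | incubation = 30 min preincubation with enzyme, 25 min cleavage at room temperature | detection = AMC fluorescence 355/460 nm | read-out basis = percent inhibition | controls = no-proteasome and no-compound wells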
FGF22 binding-2 – binders of human FGF22 protein, dose response, FGF22 synaptogenesis inhibitor project, biophysical, thermal shift, cherry-pick retest; shares compounds with FGF22 binding-1; recombinant FGF22 thermal shift, SYPRO orange fluorescence; thermal shift activity, °C (ΔTm) at 38 µM; hit rate 2% among 1,000;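 active = fitted rise in melting shift crosses a set limit at or below the top valid dose tested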
FGF22 TSA DP – binders of human FGF22 protein, dose response, FGF22 synaptogenesis inhibitor project, biophysical, thermal shift, dry powder; shares compounds with FGF22 binding-1; Thermal shift assay, SYPRO orange, melting temperature shift; Tm shift (activity), % at 38 µM; 50 tested, under 10 active;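 active = compounds whose fitted dose curve of melting temperature shift rises past a set threshold within the tested doses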
TSA no protein – compound-only thermal shift signal without protein, dose response, artefact control for FGF22 binder project, biochemical, cherry-picked samples, RT-PCR instrument. compound-only SYPRO orange thermal shift counter-screen, no protein. hit rate 2% among 1,000. AC50, µM (doses to about 38 µM). shares compounds with FGF22 binding-1. AID 743019, 2013;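 active = rising signal whose fitted curve reaches the 0.54 level within the top valid dose, showing a melting point, actives reach about 13 µM in these data; inactive = the rest, including activity in the opposite direction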; note: value is where the raw curve crosses a fixed level and not half-maximal
The depositor's hits bear a star; i = inactive; x = no result given; [ ] = another dose, or the depositor's remark.

SMILES	CASP6 VEID inh	NSD2 inh	FGF22 binding-1	SIRT5 block	UCH37 DUB inh	FGF22 binding-2	TSA no protein	others
O=C(C1CC1)N1[C@H](CO)[C@H]2c3ccccc3N(S(=O)(=O)c3ccccc3)C[C@H]21	-1	x	2.0*	0	x	0.009	i
CC(C)Oc1ccc(F)cc1-c1cc(C(=O)NCc2cccs2)[nH]n1	1	-2	1.6*	0	x	-0.075	i
CC(C)c1ccc(NC2CCCN(C(=O)c3cc(C(C)C)[nH]n3)C2)cc1 (stereo not given)	0	13	28*	1	3	0.2	i
Nc1nnc(CC(=O)N/N=C/c2cc([N+](=O)[O-])cc(Br)c2O)s1	33	15	1.8*	47*	x	x	i
OC[C@@H]1[C@H](c2ccc(Br)cc2)[C@@H]2CN(Cc3cncnc3)CCCCN12	-2	x	2.4*	3	x	0.059[42 µM]	i
COC(=O)C[C@@H]1CC[C@H]2[C@@H](COC[C@H](O)CN2CCC(F)(F)F)O1	x	x	0	x	x	x	x
CN1C(=O)c2cc(NC(=O)C3CCOCC3)ccc2OC[C@H]2O[C@H](CC(=O)NCCc3ccncc3)CC[C@H]21	0	x	0	2	x	x	x
CSc1ccc(C(=O)NCC2CCN(C(=O)C(=O)c3cc4ccccc4o3)CC2)cc1	0	x	1.5*	x	x	-0.037	i
CC1CCCC(C)N1N=Cc1ccccc1C(=O)O (stereo not given)	x	x	x	x	2	x	x
O=C(C[C@@H]1CC[C@H]2[C@@H](COC[C@@H](O)CN2S(=O)(=O)c2cccc(F)c2)O1)Nc1ccccc1	x	x	2.3*	x	x	-1.1	i
COc1ccc(CNC(=O)C[C@H]2CC[C@@H](NC(=O)c3cccc(F)c3)[C@@H](CO)O2)cc1	-4	x	0	2	x	x	x
CN(C)C(=O)C[C@@H]1CC[C@@H]2[C@H](COC[C@H](O)CN2Cc2nccs2)O1	1	x	0	-2	x	x	x
COc1ccc(/C(=N\Nc2ccccc2C(=O)O)c2ccccc2)cc1	9	3	1.8*	0	x	0.19	i
CCOc1ccccc1CNC(c1ccccc1)c1ccccc1	1	-14	0	2	2	x	x
COc1cc([C@H]2c3[nH]c4ccccc4c3C[C@H]3C(=O)N4[C@@H](c5cc(OC)c(OC)c(OC)c5)c5[nH]c6ccccc6c5C[C@H]4C(=O)N23)cc(OC)c1OC	x	x	x	x	1	x	x
Cc1ccc(-c2cc(C(=O)NN=C/C(Br)=C/c3ccccc3)n[nH]2)o1	x	x	x	x	4	x	x
C[C@@H]1CCCCO[C@H](CN(C)C(=O)Nc2cccc3ccccc23)[C@@H](C)CN([C@H](C)CO)C(=O)c2cc(NS(=O)(=O)c3ccc(F)cc3)ccc2O1	0	x	x	0	x	x	x
CC(C)Oc1ccc(C(=O)NC2CCN(Cc3ccccc3)CC2)cc1	-8	4	6.6*	1	5	0.047	i
CC(C)(C)c1ccc(NN=C(C#N)S(=O)(=O)C(C)(C)C)cc1	x	x	x	x	4	x	x
CCCNC(=O)N(C)C[C@H]1Oc2ncc(/C=C/c3ccccc3)cc2C(=O)N([C@@H](C)CO)C[C@H]1C	1	x	0	-5	x	x	x
CC(CN1CCCCCC1)C(=O)NN (stereo not given)	-89	-5	41	-3	3	x	x
Cc1cccc(-n2cnc(C(=O)NN=Cc3ccccc3)c2)n1	x	x	x	x	5	x	x
CC(=O)c1c(C)nc(-c2ccc(OCC(=O)Nc3cccc(C)c3C)cc2)n1O	2	1	2.2*	3	5	-0.018	i
Cc1ccc(S(=O)(=O)N[C@H]2CC[C@H](CCNC(=O)C3CCOCC3)O[C@H]2CO)cc1	-6	x	2.0*	0	x	0.44[42 µM]	i
O=c1[nH]cnc(CN2CCCCC2)c1O	-5	3	0	x	x	x	x
SMILES	CASP6 VEID inh	NSD2 inh	FGF22 binding-1	SIRT5 block	UCH37 DUB inh	FGF22 binding-2	TSA no protein	others
NC(=O)c1ccsc1NC(=O)COC(=O)CCCOc1ccccc1	2	-1	1.9*	2	2	0.12	i
O=C(CCc1c[nH]c2ccccc12)Nc1ccc(Oc2cccnc2)cc1	2	x	1.5*	x	x	-0.17	i
CCN1C(=O)C(CC(=O)Nc2ccc(OC)cc2)N(Cc2ccc3c(c2)OCO3)C1=S (stereo not given)	2	-4	2.0*	-2	-5	0.007	i
CC(C)NC(=O)N1C[C@H]2[C@@H](c3ccccc31)[C@H](CO)N2C(=O)c1cccnc1	1	x	1.3*	-1	x	-0.023	i
CS(=O)(=O)N1CCCCN2[C@H](CO)[C@H](c3ccc(C#Cc4ccccn4)cc3)[C@@H]2C1	-3	x	1.5*	3	x	0.16[42 µM]	i
CC(C)NC(=O)Nc1cccc2c1O[C@@H](CN(C)Cc1ccc(C(=O)Nc3ccccc3N)cc1)[C@@H](C)CN([C@H](C)CO)C2=O	0	x	1.5*	x	x	0.17	i
CC1CC(CC(=O)NC(=S)Nc2ccccc2Cl)C(=O)O1 (stereo not given)	5	0	1.6*	-1	4	0.091	i
CCOc1cccc(C(=O)Nc2cc(C)ccc2NC(=O)c2ccco2)c1	3	-3	0	0	3	x	x
O=C(N/N=C/c1c[nH]c2ccc(Br)cc12)C1CC1	3	2	2.2*	x	x	-0.072	i
C[C@@H]1CN([C@H](C)CO)C(=O)c2cc(NC(=O)Cc3cn(C)c4ccccc34)ccc2O[C@@H]1CN(C)S(=O)(=O)c1ccccc1	2	x	25*	-1	x	0.16	i
Cc1ccc(-c2ccccc2[C@H]2[C@@H](CO)N(S(C)(=O)=O)[C@H]2C#N)cc1	1	x	x	1	x	x	x
